GRIN3A LBD mod = modulates the human NR3A ligand-binding domain; NR3A LBD differential scanning fluorimetry, Tm shift; 0% = protein alone, 100% = glycine-bound protein; Tm shift relative to glycine control, % at 25 µM; 340,000 compounds, 2.5% hits;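 active means melting temperature shift of at least 10% of the positive control shift, at one fixed dose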
H9c2 protect = protects H9c2 cardiomyocytes from peroxide injury. H2O2 injury protection, ATPLite, 2 h. protection from H2O2 cell death, % at 20 µM. 360,000 compounds, 0.63% hits;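 active means compounds giving at least 50% protection of heart cells from peroxide-induced death in the single-dose screen, raw or plate-pattern-corrected value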;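 further: 0% = DMSO wells with peroxide and 100% = DMSO wells without peroxide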
FAS-TE inh = FAS thioesterase (human) inhibition; P49327; recombinant FAS-TE, OMFH fluorogenic substrate, fluorescence endpoint; inhibition, % at 15 µM; 360,000 compounds, 0.67% hits; AID 602261;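 active means compounds whose normalised, plate-corrected inhibition of enzyme fluorescence in the single-dose primary screen is 50% or more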;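 further: 0% = DMSO with enzyme and 100% = substrate without enzyme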
SENP1 FRET inh = blocks the human SENP1 SUMO protease catalytic domain. Q9P0U3. recombinant SENP1 catalytic domain, CyPet-SUMO1-YPet FRET cleavage. inhibition, % at 10 µM. 360,000 compounds, 0.21% hits;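 active means inhibition at least 30% at 10 µM, raw YFP signal under a set limit, fluorescence ratio 0.5 to 1.5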;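 further: 0% = enzyme with DMSO and 100% = no enzyme wells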
Target sequence (Q9P0U3 419-644 limits assumed): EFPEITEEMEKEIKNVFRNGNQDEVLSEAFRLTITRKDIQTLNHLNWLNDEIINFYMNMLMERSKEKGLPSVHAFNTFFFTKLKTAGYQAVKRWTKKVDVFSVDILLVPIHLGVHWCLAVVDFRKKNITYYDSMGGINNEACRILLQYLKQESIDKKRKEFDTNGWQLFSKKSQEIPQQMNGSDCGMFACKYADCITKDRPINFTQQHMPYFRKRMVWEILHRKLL
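Test system: hSENP1 catalytic domain, recombinant; Amount: 20 pM final SENP1 enzyme; Medium: Tris pH 8 buffer plus EDTA, NaCl, BME, BSA, NP40, catalase; Schedule: 50 min enzyme reaction, room temperature, light-protected; Technique: FRET fluorescence in CFP and YFP emission channels; Controls: no-enzyme wells low, DMSO-plus-enzyme wells high control.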
Arrestin-AP2 inh = blocks beta-arrestin peptide binding to AP2 adaptin. 340,000 compounds, 0.31% hits. FITC-arrestin peptide / GST-AP2 beads, flow cytometry; AP2 beta2 appendage carries R879A mutation. inhibition, % at 10 µM;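 active means inhibition above a set limit, near 3 SD of compounds lacking own fluorescence, cut at about 54% in these data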;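 further: plate controls were DMSO wells for no effect and 5 µM unlabelled arrestin peptide for full effect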
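Measured by: flow cytometry, FL1 (488/535 nm); Material: AP2 appendage R879A on GSH beads; Evaluation: percent response; Timing: pre-incubation 12 min, peptide binding 1 h, room temperature; Also added: 50 nM FITC-arrestin peptide; Medium: PBS with 0.05% Tween 20 and 0.1% BSA.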
hiPSC survival = increases survival of single human iPS cells. survival enhancement, % at 20 µM. 360,000 compounds, 0.044% hits. hiPSC single-cell survival, ATPlite luminescence; 100% = ROCK inhibitor wells, 0% = DMSO; in the data active means survival enhancement above about 18%;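 further: cells exposed to compounds for 16 hours before the ATP read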
FAS-TE conf = confirmation of human fatty acid synthase thioesterase inhibitors. 2,300 compounds, 45% hits. shares compounds with FAS-TE inh. inhibition, % at 15 µM. recombinant FAS-TE, OMFH fluorogenic substrate, fluorescence;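 active means compounds inhibiting the enzyme by at least 50% at 15 µM in any one of the replicates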;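 further: 0% = enzyme with DMSO only and 100% = wells lacking enzyme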
Numbers without * were called inactive; . = no result given. The list is not random: actives were taken first. Their share in the collection is about 4%.

SMILES	GRIN3A LBD mod	H9c2 protect	FAS-TE inh	SENP1 FRET inh	Arrestin-AP2 inh	hiPSC survival	FAS-TE conf
COc1ccc(OC)c(NC(=O)Nc2cccnc2)c1	-21	-1	-3	1	-5	0	.
COc1ccc([C@@H]2[C@@H]3C(=O)N(C(C)(C)C)C(=O)[C@@H]3[C@]3(Cc4ccccc4)C(=O)N(c4cccc(F)c4)C(=O)N23)cc1	-14	4	52*	1	8	-3	-4
CCCC(C)C(=O)Nc1cc([N+](=O)[O-])ccc1Cl (centres undefined)	0	0	52*	2	0	2	64*
CNC(=S)N(Cc1ccc(OC)cc1)C1CC(=O)N(c2ccc(Cl)cc2)C1=O (centres undefined)	32*	-1	62*	3	2	2	70*
COc1ccc(-c2cc3ccccc3c(=O)o2)cc1	.	.	24	-17	.	-2	.
O=C(CSc1nc2ccccc2c(=O)n1-c1ccc(Cl)cc1)N/N=C/C=C/c1ccccc1[N+](=O)[O-]	-1	-6	80*	1	5	-2	17
Cc1ccc(CNC(=O)c2ccc(N3CCC4(CC3)CC(c3ccccc3)=NO4)c(NC(=O)c3ccco3)c2)cc1	2	2	64*	-1	4	0	13
CCOC(=O)c1ccc(O)c(-n2cc3c(c2-c2ccccc2)c(=O)n(C)c(=O)n3C)c1	.	4	-7	0	.	-1	.
COC(=O)[C@@]12C[C@@H](CC(=O)N3CCOCC3)C(=O)N(Cc3ccccc3)C1=CCC(C)(C)C2	.	.	.	3	.	.	.
Cc1ccc(-n2c(-c3ccco3)nc3nc4ccccc4nc32)cc1	0	-4	-10	-44	11	2	.
COc1ccc(C2=Nc3ccccc3N(C(=O)c3ccncc3)C2C(=O)NC(C)(C)C)cc1 (centres undefined)	.	.	.	-3	.	.	.
CC(C)(C)c1ccc(C(=O)NCC(=O)OCc2ccc([N+](=O)[O-])cc2)cc1	-11	-9	71*	-2	5	1	83*
CN(C)CCNc1nc2sc3c(c2c(=O)n1CCc1ccccc1)CCCCC3	0	-18	60*	-1	-6	0	56*
Cc1ccc(C)c(NC(=O)c2cc3c([nH]c4ccccc43)c(C)n2)c1	0	-3	-4	-27	28	6	.
O=C(COc1ccc([N+](=O)[O-])cc1)NCCC1=CCCCC1	0	6	63*	3	-3	0	64*
O=C(COc1ccccc1)N1CCc2ccccc21	-1	-11	-10	0	25	0	.
O=C(CSc1nc2ccccc2o1)Nc1nc2ccc(Br)cc2s1	1	-20	-7	-12	-8	3	.
CC[C@@]12C(=O)N(c3cccc(F)c3)C(=O)N1[C@H](c1ccc(F)cc1)[C@@H]1C(=O)N(C3CCCCC3)C(=O)[C@@H]12	-7	-9	31	2	-2	2	.
CCN(CC)S(=O)(=O)c1cccc(C(=O)N/N=C(\C)c2cccs2)c1	0	-8	3	2	-13	0	.
COc1ccc(OC)c(N(CCN2C(=O)c3ccccc3C2=O)C(=O)CCl)c1	.	2	-8	0	.	-3	.
CC(=O)N1N=C(c2cccc([N+](=O)[O-])c2)OC1c1ccc(Br)cc1 (centres undefined)	2	-6	51*	0	7	0	20
O=C(CNC(=O)c1ccccc1)NCCCSc1ccccc1	0	3	-6	0	-3	-2	.
CCOc1cc(/C=N/Nc2nc(N3CCCCC3)nc(N3CCCCC3)n2)ccc1OC(=O)c1ccco1	1	-3	71*	1	1	5	2
O=C(Nc1ccc(Cl)cc1)c1nc[nH]c1C(=O)NCCN(CCNC(=O)c1[nH]cnc1C(=O)Nc1ccc(Cl)cc1)CCNC(=O)c1[nH]cnc1C(=O)Nc1ccc(Cl)cc1	19*	3	58*	4	-4	-3	9
C[C@@H]1CCCCO[C@@H](CN(C)S(=O)(=O)c2cn(C)cn2)[C@@H](C)CN([C@H](C)CO)C(=O)c2cc(NC(=O)Nc3ccc(C(F)(F)F)cc3)ccc2O1	.	9	6	0	.	2	.
